Cl transport mod: KCC2 cotransporter modulators, thallium flux, primary screen, cell-based, HEK293 KCC2, FluoZin-2 fluorescence, MLSMR | KCC2 cells, thallium flux FluoZin-2 fluorescence | B-score of Tl+ flux slope (higher = more flux/activation; lower = inhibition) at 10 µM | actives 2.2% (n = 190,000);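 active means thallium flux slope and its plate-corrected score both differing from the plate sample mean at a set confidence after two filtering rounds, in either direction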;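 further: slope of fluorescence scaled to starting intensity during 10 to 20 s after thallium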
KCNQ1 act: potentiators or activators of KCNQ1 channel, primary screen, cell-based, thallium flux, high-throughput; Potassium voltage-gated channel subfamily KQT member 1 (Homo sapiens), P51787; CHO-K1 KCNQ1, thallium flux FluxOR fluorescence; active compounds read high; B-score at 10 µM; actives 0.35% (n = 310,000);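 active means fluorescence ratio B-score, a plate-corrected score, at least three library SD, with initial intensity B-score within 5 SD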
Target sequence (P51787 whole entry, looked up): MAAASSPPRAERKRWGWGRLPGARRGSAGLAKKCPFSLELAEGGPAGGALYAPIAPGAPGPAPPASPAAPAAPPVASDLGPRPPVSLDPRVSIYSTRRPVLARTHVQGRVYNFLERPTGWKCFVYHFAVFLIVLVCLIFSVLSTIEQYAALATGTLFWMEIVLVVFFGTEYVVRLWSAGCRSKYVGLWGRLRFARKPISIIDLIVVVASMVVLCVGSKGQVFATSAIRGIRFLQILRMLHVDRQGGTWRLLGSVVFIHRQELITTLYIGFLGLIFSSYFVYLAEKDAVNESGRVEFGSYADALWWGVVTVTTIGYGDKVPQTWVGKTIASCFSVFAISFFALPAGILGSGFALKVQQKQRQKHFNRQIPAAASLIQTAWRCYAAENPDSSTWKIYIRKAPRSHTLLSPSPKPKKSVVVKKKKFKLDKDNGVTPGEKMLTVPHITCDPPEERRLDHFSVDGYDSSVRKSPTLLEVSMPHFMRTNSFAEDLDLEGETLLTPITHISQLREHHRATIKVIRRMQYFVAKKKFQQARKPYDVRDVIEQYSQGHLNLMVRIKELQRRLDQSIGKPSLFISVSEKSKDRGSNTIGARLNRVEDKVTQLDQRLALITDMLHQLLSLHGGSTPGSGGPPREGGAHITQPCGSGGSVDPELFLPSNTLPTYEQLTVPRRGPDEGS
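Assay system: CHO-K1 cells stably expressing KCNQ1. Medium: assay buffer for compound exposure, DMSO matched across wells. Timing: 37 °C overnight plating, 90-min dark dye load, 20-min compound pretreatment. Signal: kinetic FluxOR fluorescence, 10 s baseline plus 110 s post-stimulus.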
hERG protect: hERG rescue from dofetilide block, primary screen, cell-based, CHO-hERG, FluxOR thallium flux, dofetilide IC70; dofetilide IC70 present; actives 0.51% (n = 310,000); AID 1511, 2009; Voltage-gated inwardly rectifying potassium channel KCNH2 (Homo sapiens), Q12809; activation (rescue from dofetilide block), less the hit threshold, % at 10 µM;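 active means activation above the mean of controls blocked by dofetilide plus 5 SD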;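 further: thallium influx through hERG after potassium depolarization seen as dye fluorescence rise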
KCNQ1 inh: inhibitors of human KCNQ1 channel, primary screen, cell-based, thallium flux, high-throughput; B-score at 10 µM; CHO-K1 KCNQ1, FluxOR thallium flux fluorescence; active compounds read high; actives 1.3% (n = 310,000); Potassium voltage-gated channel subfamily KQT member 1 (Homo sapiens), P51787;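 active means compounds whose thallium flux B-score, printed positive for inhibition, exceeds three library SD while starting fluorescence stays within three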;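 further: channel opened by potassium depolarization with thallium stimulus after 20 min compound exposure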
KCNK9 inh: KCNK9 potassium channel inhibitors, primary screen, HEK293 cells, thallium flux | FluxOR thallium flux fluorescence; active compounds read low | B-score at 10 µM | actives 1.2% (n = 310,000) | AID 488922, 2010;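 active means ratio B-score over 3 SD below the library mean, with starting fluorescence within 5 SD of its mean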;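 further: negative B-score means less thallium flux so channel inhibition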
KCNK3 inh: human KCNK3 channel inhibitors, primary screen, CHO cells, FluxOR thallium flux, B-score. actives 0.84% (n = 340,000). FluxOR fluorescence; active compounds read low. Potassium channel subfamily K member 3 (Homo sapiens), O14649. B-score at 10 µM. AID 602410, 2012;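 active means B-score under library mean minus 4 SD, starting fluorescence ratio at most library mean plus 5 SD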;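 further: more negative B-score means stronger inhibition of thallium flux through KCNK3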
KCC2 secondary: KCC2 modulators in sodium-free buffer, confirmation, cell-based, HEK293 KCC2, thallium flux, secondary assay; AID 1713, 2009; shares compounds with Cl transport mod; actives 15% (n = 3,700); FluoZin2 fluorescence; active compounds read high; normalised thallium flux (F/F0 slope) at 10 µM;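 active means thallium flux slope above the same plate's solvent-only control mean plus 3 SD; inconclusive means the two replicate wells disagree; inactive means no significant difference from solvent-only control wells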
KCC2 bumet counter: thallium flux persisting under bumetanide in KCC2 cells, confirmation, counter-screen for KCC2 modulator project, cell-based, HEK293 KCC2, FluoZin2, secondary assay 3. normalized thallium flux at 10 µM. AID 1714, 2009. actives 49% (n = 3,700). shares compounds with Cl transport mod. HEK293-KCC2 + bumetanide/ouabain; active compounds read high;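 active means thallium entry rate above the same plate's blocked-transporter control wells by more than 3 SD; inconclusive means the two repeat wells disagree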;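 further: raw slope of fluorescence over initial fluorescence between 10 and 20 s after thallium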
KCC2 secondary2: KCC2 modulators without ouabain present, confirmation, cell-based, HEK293 KCC2, thallium flux, FluoZin2, secondary assay 2. shares compounds with Cl transport mod. normalized thallium flux at 10 µM. thallium flux FluoZin2 fluorescence; actives lie on both sides; F/F0 rise rate, 10–20 s post-thallium. actives 23% (n = 3,700);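 active means thallium flux slope more than 3 SD above or below the plate's solvent-only control mean, mostly below; inconclusive means the two repeat wells disagreed; inactive means no significant shift from solvent-only controls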;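 further: raw slope with 0.1% DMSO as baseline and bumetanide as block control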
HEK293 Tl flux: thallium flux modulation in parental HEK cells, confirmation, counter-screen for KCC2 modulator project, cell-based, counterscreen 1 | actives 46% (n = 3,700) | thallium flux rate (normalised fluorescence) at 10 µM | shares compounds with Cl transport mod | AID 1716, 2009 | HEK293 parental cells, thallium flux FluoZin2, ouabain; baseline-ratio fluorescence slope, 10–20 s after thallium;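 active means thallium flux rate significantly above the same plate's solvent-only control wells, beyond their mean plus 3 SD; inconclusive means the two replicate wells gave conflicting results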
KCC2 ouabain: KCC2 inhibitors and activators, ouabain retest, confirmation, HEK-KCC2 cells; shares compounds with Cl transport mod; HEK293-KCC2, thallium flux FluoZin2 fluorescence; bidirectional: low = inhibitor, high = activator; raw Tl+ flux slope (below DMSO = inhibition, above = activation) at 10 µM; actives 48% (n = 3,700);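 active means thallium flux slope beyond 3 SD from same-plate DMSO control mean in most replicates, usually higher, sometimes lower; inconclusive means repeat tests gave conflicting results; inactive means no significant difference from controls in most replicates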;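 further: slope of initial-normalized fluorescence between seconds 10 and 20 after thallium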
HEK293 Tl flux2: native HEK Tl+ uptake effects, second counter-screen – HEK cells, counterscreen 2, counter-screen for KCC2 modulator project, confirmation; shares compounds with Cl transport mod; actives 33% (n = 3,700); thallium flux slope at 10 µM; HEK293 parental, thallium flux FluoZin-2 fluorescence slope;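 active means thallium flux slope above the same plate's solvent-control mean plus 3 SD in both duplicate wells; inconclusive means duplicate wells that disagreed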;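 further: run without ouabain in cells lacking the KCC2 cotransporter; slope of fluorescence scaled to its starting value between 10 and 20 s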
* = called active by the depositor; i = inactive; ? = inconclusive; / = no result given. Hits are enriched below; roughly 4.1% of the tested compounds scored in any of these assays.

SMILES	Cl transport mod	KCNQ1 act	hERG protect	KCNQ1 inh	KCNK9 inh	KCNK3 inh	KCC2 secondary	KCC2 bumet counter	KCC2 secondary2	HEK293 Tl flux	KCC2 ouabain	HEK293 Tl flux2
CNC(=S)N/N=C/c1c(Cl)cccc1Cl	5.4*	i	-11	i	i	i	0.0067	0.014*	0.03	0.016*	0.023	0.013*
Cc1ccc(N(Cc2ccccc2)C(=O)c2cc(S(=O)(=O)N3CCOCC3)ccc2N2CCCC2)cc1	/	i	-13	i	i	i	/	/	/	/	/	/
COc1ccc(-c2nnc(-c3ccc(OCC(C)C)cc3)o2)cc1	-5.5*	i	-12	i	i	i	0.016	0.0051	0.029	0.0077	0.017	0.01
CCOc1ccc(CCNC(=O)c2cc3sccc3n2C)cc1OCC	3.9*	i	-11	i	i	i	0.0074	0.0041	?	?	0.017	0.0094
CCOC(=O)c1c(NC(=O)c2nn(CC)cc2Br)c(C#N)cn1-c1ccccc1	0.28	i	-5	i	i	-11*	/	/	/	/	/	/
CSc1nnc(-c2cnccn2)n1CCCN1CCCC1=O	8.2*	i	-9	i	i	i	0.0073	0.0043	0.032	0.0074	0.02	0.01
CC1CCN(C(=O)Nc2ccc3nsnc3c2)CC1	0.79	i	-2	i	i	i	/	/	/	/	/	/
CC1CCCCC1NC(=O)COC(=O)/C=C/c1ccco1 (stereo not drawn)	/	/	/	/	/	i	/	/	/	/	/	/
CC1CC(C)CN(S(=O)(=O)c2ccc(C(=O)Nc3nnc(-c4cccs4)o3)cc2)C1 (stereo not drawn)	12*	i	-8	i	i	i	0.0056	0.032*	0.041*	0.025*	0.034*	0.024*
Cc1nn(-c2ccc(F)cc2)c(C)c1NS(=O)(=O)c1ccc2ccccc2c1	-7.2*	i	0	i	i	i	0.0053	?	0.022*	0.007	?	0.011
C#CC(C)(C)NC(=O)c1ccccc1OC	0.49	i	-8	i	i	i	/	/	/	/	/	/
CNC(=S)N=Nc1c(O)[nH]c2ccccc12	4.1*	i	-10	i	i	i	0.011	0.021*	0.034	0.011*	0.024	0.012*
O=C(c1ccc(OC2CCN(C(=O)C3CC3)CC2)cc1)N(CCO)Cc1ccccc1	-0.68	i	-10	i	i	i	/	/	/	/	/	/
CCN(CC)c1ccc(C=C2SC(=S)NC2=O)cc1	/	/	/	/	/	i	/	/	/	/	/	/
CCCCN(C(=O)C1CCN(C(=O)c2ccccc2C)CC1)c1c(N)n(CCC)c(=O)[nH]c1=O	/	/	/	/	/	i	/	/	/	/	/	/
CCCCNC(=S)N/N=C/c1ccc(C)s1	4*	i	-12	i	i	i	?	0.027*	0.031	0.012*	0.021*	0.014*
Cc1ccc(S(=O)(=O)NN2C(=O)/C(=C\c3ccc(Cl)cc3)SC2=S)cc1	/	i	-2	i	i	i	/	/	/	/	/	/
CC1CC(=O)c2c(cc3c(-c4c(O)cc(O)c5c(O)c6c(cc45)OC(C)CC6=O)c(O)cc(O)c3c2O)O1 (stereo not drawn)	-6.1*	i	-6	i	i	i	/	/	/	/	/	/
CCOC(=O)C1=C(CC)NC2=C(C(=O)CCC2)C1c1ccc(OC)c(OC)c1 (stereo not drawn)	0.26	i	-4	i	i	i	/	/	/	/	/	/
Cc1ccccc1Cn1c(=N)n(CC(O)c2ccco2)c2ccccc21 (stereo not drawn)	/	i	-13	i	i	i	/	/	/	/	/	/
CC(C)Cn1c(-c2csc3ccccc23)n[nH]c1=S	4.9*	i	-11	i	i	i	0.0062	0.019*	0.034	0.018*	?	0.015*
Cc1cc(C)cc(NC(=S)N=Nc2c(O)n(C)c3ccc(S(=O)(=O)N4CCOCC4)cc23)c1	6.7*	i	-5	i	i	i	0.0068	0.018*	?	0.025*	0.027*	0.017*
CC(C)C(=O)N/N=C/c1ccc(OCc2ccccc2)cc1	-4.7*	i	-4	i	i	i	0.0072	0.0051	0.03	0.0073	?	0.01
Cc1ccc(-c2nc(CS(=O)CC(=O)N3CCN(c4ccccc4)CC3)c(C)o2)cc1 (stereo not drawn)	/	i	-8	i	i	i	/	/	/	/	/	/
COc1ccc(CCC(=O)NCCc2ccc(Cl)cc2)cc1	/	i	-6	i	i	i	/	/	/	/	/	/
Cc1[nH]n(-c2ccccc2)c(=O)c1C=Nc1cccc(F)c1	4.6*	i	-7	i	i	i	0.012	0.033*	0.03	0.016*	0.028	?
